CHRM1 PAM = human CHRM1 positive allosteric modulation; CHO-K1 hM1, Fluo-8 calcium fluorescence, ACh EC20; 0% = ACh EC20, 100% = maximal ACh; 0.088% of 360,000 active; activation, % at 3 µM; P11229; AID 588819; in the data active = activation above about 19%, passing the limit was not always enough
CHRM5 agonist = CHRM5 agonism in calcium assay. P08912. CHO-K1 hM5 cells, Fluo-8 calcium fluorescence; 0% DMSO wells, 100% maximal acetylcholine response. activation, % at 3 µM. 0.19% of 360,000 active;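 active = activation above the run's mean over test compounds plus 3 SD, cut at about 23% in these data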;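 also: signal is peak over basal fluorescence ratio across the kinetic read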
Target sequence (P08912 whole entry, looked up): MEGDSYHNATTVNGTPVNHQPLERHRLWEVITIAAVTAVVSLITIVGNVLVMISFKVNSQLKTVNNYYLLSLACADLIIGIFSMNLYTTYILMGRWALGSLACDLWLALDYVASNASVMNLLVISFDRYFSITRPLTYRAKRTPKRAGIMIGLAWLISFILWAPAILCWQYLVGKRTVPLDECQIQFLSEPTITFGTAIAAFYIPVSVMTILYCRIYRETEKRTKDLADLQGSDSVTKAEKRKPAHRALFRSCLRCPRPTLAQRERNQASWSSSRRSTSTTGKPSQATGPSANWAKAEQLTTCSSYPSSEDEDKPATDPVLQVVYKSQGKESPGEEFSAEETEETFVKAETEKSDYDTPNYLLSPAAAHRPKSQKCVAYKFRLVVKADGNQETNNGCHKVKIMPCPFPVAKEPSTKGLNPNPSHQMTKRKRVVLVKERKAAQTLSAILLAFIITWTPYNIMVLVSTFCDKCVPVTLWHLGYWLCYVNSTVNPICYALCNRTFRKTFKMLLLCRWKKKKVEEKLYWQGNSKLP
M5 PAM = CHRM5 positive allosteric modulation; CHO-K1 hM5, Fluo-8 calcium, ACh EC20 PAM; 0% = ACh EC20, 100% = ACh EC100; AID 624038; activation, % at 3 µM; P08912; 0.3% of 360,000 active;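 active = activation above the run cutoff, the mean activation of all test compounds plus 3 SD, cut at about 18% in these data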
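Probe or stimulus: acetylcholine, EC20 level; Assay system: human M5 receptor in CHO-K1 cells; Schedule: compound preincubation 140 s before EC20 acetylcholine addition; Technique: intracellular calcium via Fluo-8 fluorescence; Dosing: single-point, 3 µM nominal; Read-out basis: percent activation from peak-over-basal fluorescence ratio, scaled EC20-to-EC100 acetylcholine; Repeats: one well per compound, no replicates.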
M5 antag = CHRM5 antagonism in calcium assay; inhibition, % at 3 µM; AID 624040; CHO-hM5 cells, Fluo-8 calcium fluorescence, ACh EC80; 0.59% of 360,000 active; P08912;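 active = inhibition above a per-plate cutoff, the mean of that plate's test compounds plus 3 SD, cut at about 27% in these data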;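 also: 0% = acetylcholine EC80 with DMSO and 100% = DMSO without agonist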
CHRM1 agonist = human M1 muscarinic receptor agonism | P11229 | 0.33% of 360,000 active | activation, % at 3 µM | AID 588814 | CHO-K1 hM1, Fluo-8 calcium fluorescence, agonist mode; 0% DMSO, 100% acetylcholine EC100;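 active = activation above the run's mean compound activation plus 3 SD, cut at about 16% in these data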;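 also: peak over basal fluorescence ratio within a 140 s kinetic read after compound addition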
CHRM1 antagonist = blocks human M1 muscarinic receptor; inhibition, % at 3 µM; P11229; AID 588852; CHO-K1 hM1, Fluo-8 calcium fluorescence, ACh EC80 antagonist; 1.3% of 360,000 active;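 active = percent inhibition above its own plate's cutoff, namely the mean of that plate's compound wells plus 3 SD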;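 also: peak over basal fluorescence ratio during 140 s after agonist addition; 0% = ACh EC80 plus DMSO and 100% = DMSO alone without agonist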
The depositor's hits bear a star. An excerpt weighted towards active compounds, which were near 2.1% of everything screened.

SMILES	CHRM1 PAM	CHRM5 agonist	M5 PAM	M5 antag	CHRM1 agonist	CHRM1 antagonist
COCCOC(=O)c1c(NC(=O)CNC2CCCc3ccccc32)sc(C(N)=O)c1C (configuration not stated)	9	-1	9	-5	-2	-36
Cc1ccc2c(c1)C1CN(C)CCC1N2S(=O)(=O)c1cccc(C(F)(F)F)c1 (configuration not stated)	2	-6	0	7	-6	2
N#CCCN(C(=O)COC(=O)C1CCN(S(=O)(=O)c2ccccc2C(F)(F)F)CC1)c1ccccc1	0	3	-9	12	-6	4
OC(CCN1CCC2CCC(C2)C1)c1ccc(Br)cc1 (configuration not stated)	-25	-11	-12	4	-5	37*
O=C(C1CC(c2ccc(F)cc2)=NO1)N1CCN(c2ccccc2)CC1 (configuration not stated)	-9	0	-5	3	-3	47*
O=C(CN1CCN(c2ccc([N+](=O)[O-])cc2)CC1)c1ccccc1	-26	-3	-4	9	-8	40*
COC(=O)[C@]1(CC(C)C)N[C@H](c2ccc(-c3ccc(C(C)=O)cc3)cc2)[C@@H]2C(=O)N(C)C(=O)[C@@H]21	30*	2	4	-1	-2	-5
CCN1CCN(c2ccc(S(=O)(=O)N3CCCC3)cn2)CC1	-18	-7	0	6	-6	36*
Cc1ccc(NC(=O)c2cnc(N3CCN(c4ccccn4)CC3)c3ccccc23)c(Br)c1	-27	3	-15	14	-5	32*
CC(C)(c1ccc(O)c([N+](=O)[O-])c1)c1ccc(O)c([N+](=O)[O-])c1	-5	-4	-15	11	-4	6
COc1cccc(CCN2CCC(CNS(=O)(=O)c3cc(-c4cc(C)no4)ccc3OC)CC2)c1	-23	-7	-7	20	-3	37*
COc1ccc(COCC(O)CN2CCCCC2)cc1OC (configuration not stated)	14	-5	3	-12	-2	-6
Cc1ccc([C@H]2C(C(=O)O)=CC[C@@H](c3ccc(C(C)C)cc3)N2S(=O)(=O)c2ccc(C)cc2)cc1	-3	-2	-1	-10	-9	-10
CN1C(=O)NC(NC(=O)c2ccncc2)(C(F)(F)F)C1=O (configuration not stated)	8	-1	3	-6	-3	-11
Cc1ccc(NC(=O)C2CCN(S(=O)(=O)c3ccc4c(c3)NC(=O)C(C)S4)CC2)cc1Cl (configuration not stated)	-11	-2	-12	28*	-3	38
CC(C)(C)C(=O)Nc1cccc(-c2nc3ccccc3c(=O)o2)c1	-2	5	0	1	-1	-3
CCCCCCNc1c([N+](=O)[O-])c(=O)sc2ccccc12	-19	3	-18	11	-2	42*
COc1ccc(CCNS(=O)(=O)c2ccc(Br)cc2)cc1	6	0	2	1	-2	-11
CC(C)[n+]1ccn(C2=C([O-])c3ccccc3C(=O)/C2=N\S(=O)(=O)c2ccccc2)c1	4	-3	-2	15	-6	-10
O=C(CCC1CCCN(C2C3CC4CC(C3)CC2C4)C1)NCc1ccc(F)c(F)c1 (configuration not stated)	-18	-16	0	10	-5	43*
S=C(Nc1ccc(Br)cc1)Nc1ccc2c(c1)OCCO2	-11	-3	-10	25	-1	31*
Cc1nnc(SCC(=O)c2cc(C)n(-c3c(C)n(C)n(-c4ccccc4)c3=O)c2C)s1	-2	-3	-7	2	-8	-16
COc1ccc(OC)c(/C=C2/Sc3ccccc3C2=O)c1	-14	63*	-23	43*	25*	31
O=C(NC1CCCC1)c1cc(-c2ccc(Cl)cc2)on1	-13	-4	-6	15	-4	26*
CCCCN(CC)CCNC(=O)c1cc2c(-c3ccccc3F)nn(C)c2s1	28*	-6	5	-3	-7	-25
SMILES	CHRM1 PAM	CHRM5 agonist	M5 PAM	M5 antag	CHRM1 agonist	CHRM1 antagonist
CCN(CC)CCNC(=O)c1ccc2c(=O)n(C3CCCC3)c(=S)[nH]c2c1	-24	-8	-3	1	-7	57*
Cc1ccccc1N1Cc2ccccc2C1=O	3	0	4	-4	-4	-12
COc1cccc(NC(=O)Nc2ccc3nsnc3c2)c1	-17	5	-16	54*	5	21
CC(C)C1CC(CCN2CCCCC2)(c2ccccc2)CCO1 (configuration not stated)	-35	-11	-12	-5	-16	21
c1ccc2c(c1)Cn1nnnc1-2	9	1	18*	-8	-1	1
CC(NC(=O)c1ccc(Cl)cc1Cl)C(c1ccccc1)N1CCOCC1 (configuration not stated)	11	-3	-3	7	-13	-11
CNC(=O)c1cc2cc(OC)ccc2oc1=O	10	2	-5	11	-2	-9
CCN(CC)CCN(Cc1cc2cccc(C)c2[nH]c1=O)C(=S)Nc1ccccc1	2	63*	-31	58*	-8	1
Cc1c(N=Cc2cccnc2)c(=O)n(-c2ccccc2)n1C	10	-1	-1	1	-4	-17
Cc1c(NC(=O)CN2CCN(c3ccc([N+](=O)[O-])cc3)CC2)c(=O)n(-c2ccccc2)n1C	-1	-2	-3	5	-6	-7
O=C(Nc1nc2c(s1)CN(Cc1ccccc1)CC2)C1CCC1	-10	-12	-11	5	-8	46*
Cc1cc(C)c(C)c(SCC(=O)Nc2oc(C)c3c(C)n[nH]c(=O)c23)c1C	7	2	3	5	-1	-22
COC(=O)c1cc2c(C)nn(C)c2s1	5	3	0	9	-2	-18
COc1ccc(C2=NN(c3nc(C(=O)O)cs3)C(O)(C(F)(F)F)C2)c(OC)c1 (configuration not stated)	1	-3	3	-14	-7	0
CCCCNc1c(-c2ccc(OC)c(SC(C)CC)c2)nc2ccc(Cl)cn12 (configuration not stated)	-2	-5	-8	9	-8	7
CN(CCOC(=O)C1c2ccccc2Oc2ccccc21)C(C)(C)C	-22	-6	-23	98*	-3	98*
Cc1nc2c(o1)CCc1ccccc1C2N1CCN(C)CC1 (configuration not stated)	-31	-10	-43	98*	-7	99*
CCCC(C(=O)Nc1ccc(C)c(S(=O)(=O)N2CCOCC2)c1)c1ccccc1 (configuration not stated)	3	-1	0	1	-2	-6

High-throughput results as filed in PubChem.
